In the library only some 2% were active in any assay of this set; here they are far more common.
Hck Nef HTS – human Hck-Nef kinase inhibition. P08631. Recombinant Hck-YEEI plus Nef, Z-Lyte FRET kinase assay. inhibition, % at 20 µM. 220,000 tested, 0.68% active;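 active = Hck-Nef kinase inhibition above about 50%, limit read from the data; inactive = inhibition below that limit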;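 note: 0% = DMSO with Hck plus Nef and 100% = Hck alone without Nef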
Target sequence (P08631 whole entry, looked up): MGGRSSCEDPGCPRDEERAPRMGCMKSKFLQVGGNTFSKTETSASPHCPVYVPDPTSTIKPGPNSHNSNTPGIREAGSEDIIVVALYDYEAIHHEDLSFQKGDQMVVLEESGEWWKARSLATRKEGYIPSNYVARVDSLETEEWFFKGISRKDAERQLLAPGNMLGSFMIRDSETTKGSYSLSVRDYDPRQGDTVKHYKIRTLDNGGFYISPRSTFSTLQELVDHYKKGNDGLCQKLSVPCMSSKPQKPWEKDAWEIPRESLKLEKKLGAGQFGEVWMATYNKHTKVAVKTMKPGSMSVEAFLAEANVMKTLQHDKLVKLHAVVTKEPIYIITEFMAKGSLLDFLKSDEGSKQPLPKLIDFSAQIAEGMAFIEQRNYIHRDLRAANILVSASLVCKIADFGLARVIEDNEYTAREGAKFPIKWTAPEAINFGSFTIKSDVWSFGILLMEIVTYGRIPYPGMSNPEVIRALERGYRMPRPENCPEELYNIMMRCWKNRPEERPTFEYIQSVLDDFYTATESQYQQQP
14-3-3 Bad inh – disrupts binding of bovine 14-3-3 zeta to phospho-Bad peptide | P63103 | TR-FRET 14-3-3zeta/Dy647-pBad peptide displacement, 1 h | inhibition, % at 21.7 µM | 220,000 tested, 0.71% active | AID 781;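 active = inhibition above about 70%, limit read from the data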;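 note: 0% = full 14-3-3 plus peptide FRET controls and 100% = background without 14-3-3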
NCF1 inh – blocks human p47phox regulatory protein of NADPH oxidases | P14598 | p47phox/p22phox peptide binding, fluorescence polarization, 2 h | inhibition, % at 24.7 µM | 220,000 tested, 0.53% active | AID 1274;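 note: 0% = p47phox with labelled peptide and 100% = labelled peptide alone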
eIF4E-4G inh – blocks eIF4E binding to eIF4G | P63073+Q04637 | TR-FRET eIF4E-eIF4GI(517-606) binding, 2 h | inhibition, % at 21.7 µM | 220,000 tested, 0.37% active | AID 782;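 note: 0% = full FRET control wells and 100% = background wells lacking eIF4GI fragment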
Diaph act CS – activates diaphorase or chemically reduces, flagging diaphorase assay artifacts; AID 1229; Diaphorase/resazurin coupled assay, resorufin fluorescence, 16 min; active compounds read high; 1 = vehicle wells, 0 = NADH-free wells; activation factor at 20 µM; 190,000 tested, 0.005% active;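 active = diaphorase activity raised at least twofold by the compound at 20 µM; inactive = activation factor below 2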
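System – purified diaphorase enzyme from Clostridium kluyveri · Input – enzyme 0.07 U/mL final · Also added – final NADH 0.114 mM, resazurin 0.1 mM · Measured by – fluorescence of resorufin, 544 nm excitation, 590 nm emission · Timing – 16 min enzyme reaction, ambient temperature · Measure – resorufin increase flagging diaphorase activators or reducers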
Starred values were filed as active, the others as inactive; . = no result given; ! = repeats disagree; [ ] = another dose, or the depositor's remark.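 Rule for the calls, unless noted: active = inhibition above about 30% (limit read from the data); inactive = the rest.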

SMILES	Hck Nef HTS	14-3-3 Bad inh	NCF1 inh	eIF4E-4G inh	Diaph act CS
COC(=O)CC1C(=O)NCCN1C(=O)Nc1ccc(Cl)cc1 (configuration not stated)	2	-16	-9	0	1
CCOC(=O)c1c(-c2ccc(C)o2)csc1NC(=O)CN1CCN(CC)CC1	1	71*	-5	-2	0.8
OC(COc1ccc(OCC(O)CN2CCCCCC2)cc1)CN1CCCCCC1 (configuration not stated)	-1	0	-3	7	1.1
Cn1c(SCc2ccccn2)nnc1-c1ccccc1	8	-7	-1	-1	1
COc1cc(/C=C2\CC/C(=C\c3cc(OC)c(O)c(OC)c3)C2=O)cc(OC)c1O	30	-3	-49	40*[fluorescence artefact?]	0.3
O=C(c1ccc(CNc2c(N3CCCC3)c(=O)c2=O)cc1)N1CCN(C2CCCCC2)CC1	0	-1	35*	1	0.9
COc1cc(Cl)cc(NC(=O)CCN2CCN(C)CC2)c1	-1	77*	4	6	1
CC(C)(C)OC(=O)NCCC(=O)Oc1ccc2ccc(=O)oc2c1	73*	2	-1	-4	1
COc1cc(CC(=O)OCC(=O)Nc2ccc(Cl)c(S(=O)(=O)N(C)C)c2)cc(OC)c1OC	8	-8	34*	-5	.
CCCCCCCCCCCCCCCC[n+]1cccc2ccccc21	107*	97*[fluorescence artefact?]	101*	92*[fluorescence artefact?]	1.6
COc1ccc(C2C(C(=O)c3ccccc3)=C(C)Nc3nc4ccccc4n32)cc1OC (configuration not stated)	11	15	34*	4	0.9
C=CCc1ccccc1OCC(O)CN(C(C)C)C(C)C (configuration not stated)	2	71*	1	6	0.9
CCN(CC)CCOc1ccc(/C(=C(/Cl)c2ccccc2)c2ccccc2)cc1	31	78*	51*	14	1.3
Cc1oc(-c2ccc(Cl)cc2)nc1CN1CCC(C(=O)N2CCN(Cc3ccccc3)CC2)CC1	0	3	1	-3	0.9
NC1=NC(c2ccccc2)=NC1(NC(=O)c1ccccc1)C(Cl)Cl (configuration not stated)	8	-1	-12	2	.
COc1ccc(S(=O)(=O)Nc2ccc(S(=O)(=O)Nc3ccc(F)cc3)cc2)cc1C	-9	10	-11	6	0.7
O=C(NCc1cn(-c2ccccc2)nc1-c1ccccc1)c1cc([N+](=O)[O-])cc([N+](=O)[O-])c1	0	96*	-28	-7	1
Cn1c(-c2ccc(Br)cc2)cnc1NCc1cccnc1	-2	79*	-10	8	1
Clc1ccc(Cl)c2sc(N3CCCC3)nc12	6	0	-8	4	1.1
CN(C(=O)Nc1cnccc1C(F)(F)F)C1CCCCC1	2	-4	-14	-3	.
COc1ccccc1CNC(=O)CN(C)S(=O)(=O)c1cccc2cccnc12	17	5	1	96*	.
Cc1ccc(OCc2nnc(N)s2)cc1C	25	-5	-7	-1	.
Cn1c(=O)c2c(nc(N3CCOCC3)n2CC(=O)c2ccccc2)n(C)c1=O	.	.	.	.	1.1
Cc1ccc(N2CC3=C(C2=O)C(c2ccccc2)NC(=O)N3C)cc1 (configuration not stated)	1	0	6	3	0.9
CCCc1nc(SCC(=O)Nc2ccc(N3CCOCC3)cc2)c2ccccc2n1	11	1	4	-3	1
SMILES	Hck Nef HTS	14-3-3 Bad inh	NCF1 inh	eIF4E-4G inh	Diaph act CS
CCN1CCN(C(=S)NCCc2ccccc2)CC1	0	85*	-3	-4	1
COc1ccc(CN=C2NC(=O)CC(C(=O)Nc3ccc(F)cc3)S2)cc1 (configuration not stated)	2	86*[fluorescence artefact?]	1	36*	0.8
COc1cc(C(=O)N2CCN(C(=O)c3ccco3)CC2)c([N+](=O)[O-])cc1OC	7	5	-2	7	1
Cc1cc(/C=C2\NC(=S)NC2=O)c(C)n1-c1cccnc1	29	-2	-15	1	.
O=C(CSc1nnc(Cc2ccccc2)n1C1CCCCC1)N1CCOCC1	0	-1	98*	4	0.9
O=C1CC(c2ccccc2Cl)=NN(c2ncnc3ccccc23)C1=O	-6	-2	-39	2	0.9
COc1cc(NC(=O)c2cnc(N)s2)cc(C(=O)Nc2cccc(C(F)(F)F)c2)c1	32	68	-46	31*	.
COc1cc(C)ccc1OCCOCCOc1cccc2ccc(C)nc12	-5	31	-3	4	0.8
O=C(COc1ccc(Nc2ccccc2)cc1)OCC(=O)N1CCCCC1	4	-5	-8	8	.
Cc1ccc(NC(=O)CN2C(=O)N/C(=C/c3cccn3-c3ccc(C(=O)O)cc3)C2=O)cc1	26	38	-43	34*	0.6
c1ccc2c(c1)oc1c(Nc3ccc4c(c3)OCCO4)ncnc12	1	76*[fluorescence artefact?]	-8	13	0.9
Clc1ccc(-c2ccc(CNCC3CCCO3)o2)cc1 (configuration not stated)	15	2	-6	-3	.
COc1ccc(OC)c(-c2csc(NC(=O)Cn3[nH]c(=O)c4ccccc4c3=O)n2)c1	17	9	-42	42*	0.9
CCC1CCCCN1C(=O)Cn1nc([N+](=O)[O-])c(Cl)c1C (configuration not stated)	-15	14	1	-2	0.9
Fc1ccc(Cn2nnnc2CN2CCN(C3CCCC3)CC2)cc1	-1	78*	-14	-10	1.1
O=C(Cc1cccs1)N(Cc1ccco1)C1(C(=O)NC2CCCCC2)CCCCC1	1	-16	43*	4	1.1
Nc1cc(Oc2cccnc2)cc([N+](=O)[O-])c1	-4	89*	4	4	1
C/C(NCc1cccnc1)=C(\C#N)C(=O)NCc1ccccc1	3	71*	-13	5	0.8
COc1cc(/C=C/C(=O)OCC(=O)NC(=O)NC(C)C)ccc1O	3	-7	3	5	.
COc1ccc(CCNc2ccncn2)cc1	1	72*	-4	-1	1
O=C(OCn1nnc2ccccc2c1=O)c1cc2ccccc2o1	26	3	-6	98*	.
CC(C)Oc1ccc(C(=O)Nc2ccc(C(F)(F)F)n(C)c2=O)cc1	4	12	2	-8	1
COc1ccc2nc(COC(=O)c3ccco3)c(C(C)=O)[n+]([O-])c2c1	6	86*[fluorescence artefact?]	8	-3	0.8
COc1ccccc1CN1CCN(C(=O)c2ccncc2)CC1	1	83*	2	63*	0.9
Nc1cc([N+](=O)[O-])ccc1N1C(=O)CCCC1=O	1	2	3	6	.
CC1CC(C)CN(C2CCN(Cc3cccnc3)CC2)C1 (configuration not stated)	5	79*	-8	5	0.8
O=C(NC1CC1)C1=C[C@@H](C2CCCCC2)C[C@@H](OCc2ccc(CO)cc2)O1	10	0	.	0	0.9
CCOC(=O)/C(C#N)=C/c1c(Oc2cccc(C)c2)nc2c(C)cccn2c1=O	4	4	-29	1	1
